# Results from PMC4854730 (The Journal of Experimental Medicine, 2016).
# How the values were obtained:
# [1] = Compound E and XR9576 levels in brain tissue; assay type: in vivo, mouse; settings: LC-MS
# Outline: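 Brain hemispheres were homogenised by shaking with a steel ball (5 min, 20 Hz) in 45% methanol/45% acetonitrile/8% water/2% formic acid containing 1 µM internal standard, at 200 mg/ml. Extracts were centrifuged, filtered (0.8 µm) and run on capillary LC-MS (PLRPS column; water/acetonitrile gradient with 0.1% formic acid). Levels were quantified from internal-standard-normalised peak areas against an external curve prepared in control mouse brain extract.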
# LRP1 = LRP1 protein levels in brain tissue; assay type: in vivo, mouse; settings: after XR9576 administration; n = 9/group; P = 0.35
# P-glycoprotein (Pgp) = settings: rodents; ref Bankstahl et al., 2008; cited from earlier work
# ISF Aβ40 = assay: baseline ISF Aβ40 in hippocampus measured with calibrated Aβ40 MIE; assay type: in vivo, APP/PS1 mice; settings: 60 min after XR9576 80 mg/kg; n = 8; mean ± SEM; control mice 99.12 ± 19.28 (n = 15); P = 0.008
# [2] = tested on: mRNA of genes related to APP processing or Aβ clearance; assay: qRT-PCR of APP processing and Aβ clearance genes in brain; assay type: in vivo, mouse; settings: 2 h after 80 mg/kg i.v.; cortex; n = 6/group; P = 0.08-0.94
# Outline: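 3-month-old mice received the Pgp inhibitor (80 mg/kg i.v.) or vehicle (5% dextrose) and were killed 2 h later. Cortical total RNA was reverse transcribed and run by SYBR Green qPCR with dissociation-curve checks. Genes were APP, PSEN1/2, nicastrin, APH-1, BACE1, ADAM10/17, Pgp, LRP1, IDE, NEP, MMP2 and MMP9. Levels were derived by ΔΔCt against mouse GAPDH and compared by t tests corrected for multiple comparisons.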
# ISF Aβ = assay: in vivo microdialysis of ISF Aβ during isoflurane anesthesia; set-up: species or system mouse; settings: first 3 h of isoflurane anesthesia, n = 4, not significant, P = 0.135
compound,measurement,setting,value
C[C@H](NC(=O)Cc1cc(F)cc(F)c1)C(=O)N[C@H]1N=C(c2ccccc2)c2ccccc2N(C)C1=O [Compound E],Compound E level in brain tissue,[1]; within 5 min after intraperitoneal injection (30 mg/kg),395 nM
COc1cc2c(cc1OC)CN(CCc1ccc(NC(=O)c3cc(OC)c(OC)cc3NC(=O)c3cnc4ccccc4c3)cc1)CC2 [XR9576],LRP1 protein levels in hippocampus,LRP1,did not change
same,XR9576 level in brain tissue,"[1]; 1 h after injection, mouse brain extract, mean ± SEM",533.0 ± 68.11 µM
same,time of maximum inhibition of Pgp activity after injection,P-glycoprotein (Pgp),30 min
same,absolute baseline concentration of ISF Aβ40,ISF Aβ40,283.9 ± 80.38
same,mRNA expression levels in the brain,[2],did not find significant differences
FC(F)OC(Cl)C(F)(F)F (stereo not shown) [isoflurane],decrease of ISF Aβ levels,ISF Aβ,14%
